Screens as filed in PubChem BioAssay.
Mdm2-MdmX inh – inhibitors of human Mdm2-MdmX association, primary screen, cell-based, luminescence, split luciferase, SaOS-2, uHTS; Protein Mdm4 (Homo sapiens) + E3 ubiquitin-protein ligase Mdm2 (Homo sapiens), …; SaOS-2 split-luciferase Mdm2/MdmX complementation; inhibition, % at 8 µM; 330,000 tested, 3% active; AID 485346, 2010;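 active means inhibition of at least 50% at 8 µM in the primary screen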
Target sequence (O15151 whole entry, looked up): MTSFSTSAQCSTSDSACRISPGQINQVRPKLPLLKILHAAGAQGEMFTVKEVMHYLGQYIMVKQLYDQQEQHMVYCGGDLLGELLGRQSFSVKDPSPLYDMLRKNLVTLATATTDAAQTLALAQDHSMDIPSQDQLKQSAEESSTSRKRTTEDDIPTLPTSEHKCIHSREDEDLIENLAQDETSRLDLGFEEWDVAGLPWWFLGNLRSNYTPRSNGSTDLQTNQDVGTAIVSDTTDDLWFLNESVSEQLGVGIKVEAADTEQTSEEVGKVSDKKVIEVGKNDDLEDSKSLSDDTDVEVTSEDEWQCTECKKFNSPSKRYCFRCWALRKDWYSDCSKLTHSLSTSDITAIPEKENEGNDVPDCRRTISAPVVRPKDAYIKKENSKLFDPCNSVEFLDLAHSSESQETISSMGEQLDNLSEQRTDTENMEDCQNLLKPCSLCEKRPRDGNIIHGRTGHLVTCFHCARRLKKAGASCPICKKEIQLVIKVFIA
Target sequence (Q00987 whole entry, looked up): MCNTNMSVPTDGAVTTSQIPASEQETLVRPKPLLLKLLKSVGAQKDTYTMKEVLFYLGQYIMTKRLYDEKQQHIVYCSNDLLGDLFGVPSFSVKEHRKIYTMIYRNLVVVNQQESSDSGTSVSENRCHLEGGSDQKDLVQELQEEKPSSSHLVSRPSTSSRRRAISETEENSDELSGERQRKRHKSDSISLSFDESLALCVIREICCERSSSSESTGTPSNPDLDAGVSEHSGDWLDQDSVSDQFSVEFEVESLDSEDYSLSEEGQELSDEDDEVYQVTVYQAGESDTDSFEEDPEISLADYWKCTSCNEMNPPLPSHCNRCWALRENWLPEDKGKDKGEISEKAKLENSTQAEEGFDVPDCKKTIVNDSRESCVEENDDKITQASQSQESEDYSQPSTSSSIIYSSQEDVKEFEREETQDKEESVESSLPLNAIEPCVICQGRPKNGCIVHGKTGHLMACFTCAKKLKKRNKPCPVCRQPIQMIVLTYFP
Calb FLC – C. albicans growth inhibition with fluconazole, primary screen, CaCi-2 strain, Alamar Blue fluorescence; C. albicans CaCi-2 (fluconazole-resistant clinical isolate) + fluconazole, 48 h; growth inhibition, % (test concentration not listed); 300,000 tested, 0.57% active;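 active means growth inhibition above about 58% in most replicates, limit read from the data, passing the limit was not always enough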;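 further: all wells also contain fluconazole at 8 µg/ml as a sub-toxic cotreatment; 0% = median of DMSO wells and 100% = median of geldanamycin control wells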
T cruzi inh – inhibitors of intracellular T. cruzi growth, primary screen, luminescence, NIH3T3 host cells; inhibition, % (test concentration not listed); T. cruzi beta-gal in NIH3T3, 90 h; 300,000 tested, 1.4% active;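 active means mean inhibition across valid replicates above about 55%, limit read from the data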;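 further: signal also drops with host cell toxicity which is not excluded here; 0% = plate median of DMSO wells and 100% = zero luminescence signal; higher percent means less beta-gal luminescence so fewer parasites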
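Assay system: NIH/3T3 host cells with β-galactosidase reporter T. cruzi; input: 5,000 host fibroblasts per well; compound: single 50 nL compound addition per well in DMSO; timing: ≥90 h infection period, 3 h prior cell attachment; measured by: GalScreen β-gal luminescence, detergent lysis, 60 min; evaluation: percent inhibition of parasite-derived β-gal signal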
Beta cell apopt – inhibitors of cytokine-induced beta cell apoptosis, primary screen, luminescence | INS-1E cytokine-induced death, ATP luminescence, 48 h; percent of positive-control rescue, neutral wells zero | protection from apoptosis, % (no concentration beside the values) | 300,000 tested, 0.8% active | AID 435005, 2010;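 active means Every replicate reaches about 75%, or at least half do and their mean reaches it too, limit read from the data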;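 further: 0% = cytokine-treated negative control wells and 100% = positive control rescue; higher means more ATP so stronger rescue from cytokine killing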
CSC inhib – cancer stem cell viability inhibitors, primary screen, luminescence; cancer stem cell-like cells viability; inhibition, % at 7.5 µM; 300,000 tested, 1.1% active; in the data active means inhibition above about 75%; tested in HMLE shEcad cells
SKKanGAS inh – S. pyogenes SKKanGAS growth inhibitors in kanamycin, primary screen, streptokinase expression inhibitor project, SKKanGAS strain, BacTiter-Glo luminescence; inhibition, % at 7.5 µM; AID 1662, 2009; 6 h; 300,000 tested, 1.3% active;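 active means mean replicate score, as percent of positive control median, at least 50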;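 further: strain carries kanamycin resistance gene driven by streptokinase promoter and grows in 40 µg/ml kanamycin; loss of luminescence reflects streptokinase promoter inhibition or plain growth inhibition; 0% = median of DMSO wells and 100% = positive control at its reference dose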
Mdm2-MdmX conf – Mdm2-MdmX complex disruptors, retested hits, confirmation, luminescence, single concentration. shares compounds with Mdm2-MdmX inh. 10,000 tested, 55% active. Mdm2-MdmX binding, luminescent assay. AID 489028, 2010. inhibition, % at 8 µM; in the data active means inhibition above about 40%
Full FLuc ctr – full-length luciferase signal inhibition, confirmation, counter-screen for Mdm2/MdmX interaction inhibitor project, cell-based, single concentration, SaOS-2 | AID 504607, 2011 | inhibition, % at 8 µM | shares compounds with Mdm2-MdmX inh | SaOS-2 full-length luciferase counterscreen, luminescence | 6,200 tested, 77% active;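 active means mean inhibition at 8 µM reaching about 37%, which flags the compound as non-specific, limit read from the data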;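 further: p53-null SaOS-2 cells with luciferase driven by a doxycycline-inducible promoter; compound on cells about two nights before reading with doxycycline added after day one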
Numbers without * were called inactive; ? = inconclusive; / = no result shown. Hits are enriched below; roughly 5.7% of the tested compounds scored in any of these assays.

SMILES	Mdm2-MdmX inh	Calb FLC	T cruzi inh	Beta cell apopt	CSC inhib	SKKanGAS inh	Mdm2-MdmX conf	Full FLuc ctr
Cc1cccc(NC(=O)c2nc[nH]c2C(=O)N[C@@H](CCCCNC(=O)OC(C)(C)C)C(=O)OC(C)(C)C)c1	61*	3	62*	13	/	91*	24	/
CCc1nccn1C(=O)c1cnn2c(C(F)F)cc(-c3ccc(C)cc3)nc12	61*	16	17	-33	38	4	19	/
CCN(CC)CCn1nc2c3c(cccc3c1=O)-c1ccccc1-2	83*	/	58*	113*	105*	/	83*	20
Cc1n[nH]c(=S)n1/N=C/c1ccc(-c2ccc(Cl)cc2)o1	94*	-1	-13	1	12	-12	-3	/
COc1ccc(C(=O)NNC2=C(C(=O)C(F)(F)F)CCC2)cc1	68*	0	-11	1	10	5	38	97*
COc1cc(C2CC(c3cccs3)=NN2C(=O)CCl)ccc1OC(F)F (stereo not drawn)	99*	-6	61*	/	34	2	100*	51*
Nc1c(C(=O)CSc2nnc(-c3ccccc3)o2)c(=O)[nH]c(=O)n1C1CC1	50	/	/	-4	-6	/	/	/
CC[C@]12c3[nH]c4ccc(Cl)cc4c3CCN1C(=O)[C@@H](CC(=O)NCCCN(C)C)C[C@@H]2C(=O)N1CCN(C(=O)c2ccco2)CC1	8	/	/	/	/	/	/	/
COc1ccccc1C(=O)O/N=C(\N)c1ccccn1	38	-15	5	9	12	4	/	/
N=c1c(C(=O)NCc2ccc(F)cc2)cc2c(=O)n3ccccc3nc2n1Cc1ccco1	100*	40	-6	2	38	-12	61*	16
COc1ccc(-c2cc(C(F)F)n3ncc(C(=O)Nc4cc(C)on4)c3n2)cc1	59*	?	-6	8	7	-8	12	/
COc1ccc(C(=O)O)cc1S(=O)(=O)Nc1ccc(N2CCCCC2)cc1	13	/	/	-7	/	/	/	/
CCOC(=O)/C=c1\s/c(=C\c2ccc(C(=O)OC)cc2)c(=O)n1CC(=O)Nc1ccccc1	62*	-15	-26	0	2	-1	15	/
CC(C)(C)OC(=O)NCc1ccc(CNC(=O)c2nc[nH]c2C(=O)N2CCN(c3ccccc3)CC2)cc1	19	/	/	-5	-17	/	/	/
N/C(=N\OC(=O)c1ccccc1F)c1cccc([N+](=O)[O-])c1	-196	9	-10	0	17	-2	/	/
CC(=O)c1c(C)[nH]c(C(=O)N2CCN(c3cc(Cl)ccc3C)CC2)c1C	73*	34	-10	23	43	-2	75*	34
O=[N+]([O-])c1ccc(S(=O)(=O)N2CCN(Cc3ccco3)CC2)cc1	12	5	11	2	-5	-1	/	/
CC(C)=CCC/C(C)=C/CNC(=O)C[C@H]1C[C@H](C(=O)N(C(C)C)C(C)C)[C@@]2(C)c3[nH]c4cc(CCC(=O)N(C)C)ccc4c3CCN2C1=O	35	/	/	/	/	/	/	/
C=CCC[C@H](Cc1ccc(F)cc1)C(=O)OC[C@H](Cc1c[nH]c2ccccc12)NC(=O)[C@@H](CC=C)CC(=O)N[C@@H](CO)Cc1ccccc1	77*	/	/	52	39	/	42*	49*
CC(C)N(C(=O)[C@H]1C[C@H](CC(=O)NCCCN(C)C)C(=O)N2CCc3c([nH]c4cc(-c5ccco5)ccc34)[C@]12C)C(C)C	63*	/	/	/	/	/	23	/
Cc1c(C(=O)Nc2ccc(S(=O)(=O)N(C)C3CCN(C)CC3)cc2)oc2ccccc12	92*	/	/	-2	1	/	35	/
CCn1c(SCc2c(Cl)cccc2Cl)nc2nc3c(cc2c1=O)CCCC3	64*	-3	29	28	30	26	63*	36
COc1ccc(C[C@H](N)C(=O)N[C@H]2[C@@H](O)[C@H](n3cnc4c(N(C)C)ncnc43)O[C@@H]2CO)cc1	96*	/	/	/	3	/	99*	54*
